# Experiments:
# Tubulin (Homo sapiens) = Tubulin (Homo sapiens) (UniProt P68371+Q9H4B7+P0DPH7+P68366+Q13509+Q71U36+P04350+Q3ZCM7+P07437+P68363+Q9BQE3+Q6PEY2+Q13885+Q9BVA1+Q9BUF5); experiment: Inhibition of tubulin polymerization in human NCI-H522 cells assessed as alpha-tubulin accumulation in cytoskeletal fraction after 24 hrs by Western blot analysis; format: cell-based
# Method in brief: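 NCI-H522 cells were exposed for 24 h to compound (10, 30 or 100 nM) or DMSO vehicle. They were then lysed 5 min at 37 °C in hypotonic buffer (1 mM MgCl2, 2 mM EGTA, 0.5% NP-40, protease inhibitors, 20 mM Tris-HCl pH 6.8) and centrifuged at 15,000 × g for 10 min at 25 °C. α- and β-tubulin were assessed in the cytoskeletal fraction.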
# NCI-H522 [1] = experiment: Cytotoxicity against human NCI-H522 cells after 48 hrs by MTT assay; format: functional, cell-based; settings: NCI-H522, 48 h
# Detroit 551 = experiment: Cytotoxicity against human Detroit 551 cells after 48 hrs; format: cell-based; settings: Detroit 551, 48 h
# Method in brief: (§1)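 MTT viability assay on log-phase cells at 37 °C, exposed to compound or DMSO vehicle for 48 h. MTT (1 mg/mL in PBS) was then added for 2 h, and absorbance was read at 570 nm with 630 nm correction. IC50 is the concentration giving 50% proliferation inhibition. Cells were cultured in 5% CO2: HL-60 in RPMI-1640 with 10% FBS; Hep3B in DMEM/F12 with 10% FBS; Detroit 551 in DMEM with 10% FBS.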
# HL-60 = experiment: Cytotoxicity against human HL60 cells after 48 hrs; format: functional, cell-based; settings: HL-60, 48 h; method in brief: as §1
# MDA-MB-468 = experiment: Cytotoxicity against human MDA-MB-468 cells after 48 hrs; format: functional; settings: MDA-MB-468, 48 h
# BT-549 = experiment: Cytotoxicity against human BT549 cells after 48 hrs; format: functional; settings: BT-549, 48 h
# MDA-MB-231 = experiment: Cytotoxicity against human MDA-MB-231 cells after 48 hrs; format: functional; settings: MDA-MB-231, 48 h
# DU-145 = experiment: Cytotoxicity against human DU145 cells after 48 hrs; format: functional; settings: DU-145, 48 h
# MCF7 = experiment: Cytotoxicity against human MCF7 cells after 48 hrs; format: functional; settings: MCF7, 48 h
# PC-3 = experiment: Cytotoxicity against human PC3 cells after 48 hrs; format: functional; settings: PC-3, 48 h
# UO-31 = experiment: Cytotoxicity against human UO31 cells after 48 hrs; format: functional; settings: UO-31, 48 h
# ACHN = experiment: Cytotoxicity against human ACHN cells after 48 hrs; format: functional
# A498 = experiment: Cytotoxicity against human A498 cells after 48 hrs; format: functional; settings: A498, 48 h
# SK-OV-3 = experiment: Cytotoxicity against human SKOV3 cells after 48 hrs; format: functional; settings: SK-OV-3, 48 h
# 786-0 = experiment: Cytotoxicity against human 786-0 cells after 48 hrs; format: functional; settings: 786-0, 48 h
# [2] = Cytotoxicity against human NCI-ADR-RES cells after 48 hrs; format: functional
# UACC-62 = experiment: Cytotoxicity against human UACC62 cells after 48 hrs; format: functional; settings: UACC-62, 48 h
# SK-MEL-5 = experiment: Cytotoxicity against human SK-MEL-5 cells after 48 hrs; format: functional; settings: SK-MEL-5, 48 h
# SK-MEL-2 = experiment: Cytotoxicity against human SK-MEL-2 cells after 48 hrs; format: functional; settings: SK-MEL-2, 48 h
# Method in brief: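 Tested in the NCI-60 human cancer cell line panel. Results are given as log concentrations: GI50 reduced cell growth to 50% […], TGI caused total growth inhibition, and LC50 killed 50% of the test population.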
# MDA-MB-435 = experiment: Cytotoxicity against human MDA-MB-435 cells after 48 hrs; format: functional; settings: MDA-MB-435, 48 h
# M14 = experiment: Cytotoxicity against human M14 cells after 48 hrs; format: functional; settings: M14, 48 h
# U-251 = experiment: Cytotoxicity against human U251 cells after 48 hrs; format: functional; settings: U-251, 48 h
# SNB-75 = experiment: Cytotoxicity against human SNB75 cells after 48 hrs; format: functional; settings: SNB-75, 48 h
# SNB-19 = experiment: Cytotoxicity against human SNB19 cells after 48 hrs; format: functional; settings: SNB-19, 48 h
# SF-268 = experiment: Cytotoxicity against human SF268 cells after 48 hrs; format: functional; settings: SF-268, 48 h
# HCC 2998 = experiment: Cytotoxicity against human HCC2998 cells after 48 hrs; format: functional; settings: HCC 2998, 48 h
# NCI-H522 [3] = experiment: Cytotoxicity against human NCI-H522 cells after 48 hrs; format: functional; settings: NCI-H522, 48 h, read-out: pLC50 (the source's name) (converted)
# HOP-92 = experiment: Cytotoxicity against human HOP92 cells after 48 hrs; format: functional; settings: HOP-92, 48 h
# HOP-62 = experiment: Cytotoxicity against human HOP62 cells after 48 hrs; format: functional; settings: HOP-62, 48 h
# RPMI-8226 = experiment: Cytotoxicity against human RPMI8226 cells after 48 hrs; format: functional; settings: RPMI-8226, 48 h
# CCRF-CEM = experiment: Cytotoxicity against human CCRF-CEM cells after 48 hrs; format: functional
# [4] = read-out: pLC50 (the source's name) (converted)
structure (smiles),measurement,setting,value
COc1cc(O)cc(-c2cc(=O)c3cc(N4CCCC4)ccc3[nH]2)c1,inhibition,Tubulin (Homo sapiens),Dose-dependent effect
same,IC50,NCI-H522 [1],42.3 nM
same,IC50,Detroit 551,> 50 µM
same,IC50,HL-60,100 nM
same,GI50,MDA-MB-468,263 nM
same,CC50,MDA-MB-468; [4],> 100 µM
same,TGI,MDA-MB-468; read-out: pTGI (converted),2000 nM
same,GI50,BT-549,37.1 nM
same,CC50,BT-549; [4],> 100 µM
same,TGI,BT-549; read-out: pTGI,> 100 µM
same,GI50,MDA-MB-231,50.1 nM
same,CC50,MDA-MB-231; [4],> 100 µM
same,TGI,MDA-MB-231; read-out: pTGI,> 100 µM
same,GI50,DU-145,30.9 nM
same,CC50,DU-145; [4],> 100 µM
same,TGI,DU-145; read-out: pTGI (converted),257 nM
same,GI50,MCF7,47.9 nM
same,CC50,MCF7; [4],> 100 µM
same,TGI,MCF7; read-out: pTGI,> 100 µM
same,GI50,PC-3,97.7 nM
same,CC50,PC-3; [4],> 100 µM
same,TGI,PC-3; read-out: pTGI,> 100 µM
same,GI50,UO-31,182 nM
same,CC50,UO-31; [4],> 100 µM
same,TGI,UO-31; read-out: pTGI,> 100 µM
same,GI50,ACHN,77.6 nM
same,CC50,ACHN; [4],> 100 µM
same,TGI,ACHN; read-out: pTGI,> 100 µM
same,GI50,A498,4.07 µM
same,CC50,A498; [4],> 100 µM
same,TGI,A498; read-out: pTGI,> 100 µM
same,GI50,SK-OV-3,23.4 nM
same,CC50,SK-OV-3; [4],> 100 µM
same,TGI,SK-OV-3; read-out: pTGI (converted),25.1 µM
same,GI50,786-0,178 nM
same,CC50,786-0; [4],> 100 µM
same,TGI,786-0; read-out: pTGI,> 100 µM
same,GI50,[2],61.7 nM
same,CC50,[2]; [4],> 100 µM
same,TGI,[2]; read-out: pTGI (converted),513 nM
same,GI50,UACC-62,646 nM
same,CC50,UACC-62; [4],> 100 µM
same,TGI,UACC-62; read-out: pTGI,> 100 µM
same,GI50,SK-MEL-5,24.6 nM
same,CC50,SK-MEL-5; [4],490 nM
same,TGI,SK-MEL-5; read-out: pTGI (converted),66.1 nM
same,GI50,SK-MEL-2,28.2 nM
same,CC50,SK-MEL-2; [4],87.1 µM
same,GI50,MDA-MB-435,10 nM
same,TGI,MDA-MB-435; read-out: pTGI (converted),29.5 nM
same,GI50,M14,30.2 nM
same,CC50,M14; [4],> 100 µM
same,TGI,M14; read-out: pTGI (converted),15.8 µM
same,GI50,U-251,46.8 nM
same,CC50,U-251; [4],87.1 µM
same,TGI,U-251; read-out: pTGI (converted),14.5 µM
same,GI50,SNB-75,34.7 nM
same,CC50,SNB-75; [4],77.6 µM
same,TGI,SNB-75; read-out: pTGI (converted),13.2 µM
same,GI50,SNB-19,74.1 nM
same,CC50,SNB-19; [4],> 100 µM
same,TGI,SNB-19; read-out: pTGI,> 100 µM
same,GI50,SF-268,25.7 nM
same,CC50,SF-268; [4],> 100 µM
same,TGI,SF-268; read-out: pTGI,> 100 µM
same,GI50,HCC 2998,45.7 nM
same,CC50,HCC 2998; [4],> 100 µM
same,TGI,HCC 2998; read-out: pTGI,> 100 µM
same,CC50,NCI-H522 [3],3.89 µM
same,GI50,HOP-92,30.9 µM
same,CC50,HOP-92; [4],> 100 µM
same,TGI,HOP-92; read-out: pTGI,> 100 µM
same,GI50,HOP-62,51.3 nM
same,CC50,HOP-62; [4],> 100 µM
same,TGI,HOP-62; read-out: pTGI (converted),20.9 µM
same,GI50,RPMI-8226,468 nM
same,CC50,RPMI-8226; [4],> 100 µM
same,TGI,RPMI-8226; read-out: pTGI,> 100 µM
same,GI50,CCRF-CEM,32.4 nM
same,CC50,CCRF-CEM; [4],> 100 µM
same,TGI,CCRF-CEM; read-out: pTGI,> 100 µM
